For data set [1], the system named is Rattus norvegicus. The data set can be described thus: Dose-normalized AUC in Sprague-Dawley rat at 1 mg/kg, iv and 4 mg/kg, po. The data set is classed as ADME, organism-based. The settings on record: in vivo.
Data set [2] deals with T1, Melanocortin receptor 4 (Homo sapiens, UniProt P32245). The data set can be described thus: Agonist activity at human MC4R expressed in CHO cells assessed as increase of alpha-MSH-stimulated cAMP release pretreated for 10 mins before alpha-MSH challenge measured after 40 mins. The data set is classed as functional, cell-based. Put shortly:
(§1)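 Each value is the mean of at least three repeat measurements. Functional read-outs give EC50 with % maximal activation.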

Data set [3] can be described thus: Agonist activity at human MC1bR expressed in CHO cells assessed as increase of alpha-MSH-stimulated cAMP release pretreated for 10 mins before alpha-MSH challenge measured after 40 mins relative to alpha-MSH. It counts as functional. The gist of the method:
as §1

Data set [4] concerns the target T1, Melanocortin receptor 4. Briefly: Agonist activity at human MC4R expressed in CHO cells assessed as increase of alpha-MSH-stimulated cAMP release pretreated for 10 mins before alpha-MSH challenge measured after 40 mins relative to alpha-MSH. The data set is classed as functional, cell-based. The gist of the method: as §1
Data set [5] in a line: Volume of distribution at steady state in Sprague-Dawley rat at 1 mg/kg, iv and 4 mg/kg, po. The data set is classed as ADME, organism-based. The settings on record: in vivo, read-out: Vdss.
Data set [6] is described as follows: Oral bioavailability in Sprague-Dawley rat at 4 mg/kg. The data set is classed as ADME, organism-based. The settings on record: in vivo.
Data set [7] is described as follows: Agonist activity at human MC1bR expressed in CHO cells assessed as increase of alpha-MSH-stimulated cAMP release pretreated for 10 mins before alpha-MSH challenge measured after 40 mins. It counts as functional, cell-based. Put shortly: as §1
Data set [8] in a line: Half life in Sprague-Dawley rat at 1 mg/kg, iv and 4 mg/kg, po. It counts as ADME, organism-based. The settings on record: in vivo.
Data set [9] in a line: Clearance in Sprague-Dawley rat at 1 mg/kg, iv and 4 mg/kg, po. The settings on record: in vivo. It counts as ADME, organism-based.
Data set [10] concerns the target T1, Melanocortin receptor 4. Briefly: Displacement of [125I]-NDP-R-MSH from human MC4R expressed in CHO cells after 1.5 hrs by scintillation counting. It counts as cell-based. The gist of the method: as §1
A further data set concerns the target Melanocortin receptor 3 (Mus musculus, UniProt P33033). Briefly: Agonist activity at mouse MC3 receptor. It counts as functional.
For data set [11], the system named is Mus musculus. The data set can be described thus: Antiobesity activity in wild type diet-induced obese mouse model assessed as reduction in food intake at 10 mg/kg, po. On the set-up: dose 10 mg/kg. The data set is classed as functional, organism-based. Put shortly:
(§2)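 Wild-type and MC4R/3R knockout mice received a single oral dose of 10 mg/kg, with a vehicle-dosed group for each genotype. Food intake and body weight change were measured against vehicle.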

Data set [12] relates to Mus musculus. Briefly: Antiobesity activity in MC4R/3R knockout diet-induced obese mouse model assessed as reduction in body weight at 10 mg/kg, po. It counts as functional, organism-based. Set-up: dose 10 mg/kg. The gist of the method: as §2
The subject of data set [13] is Mus musculus. Briefly: Antiobesity activity in wild type diet-induced obese mouse model assessed as reduction in body weight at 10 mg/kg, po. It counts as functional, organism-based. Set-up: dose 10 mg/kg. Put shortly:
as §2

In data set [14] the test system is Rattus norvegicus. Briefly: Antiobesity activity in wild type 14 days diet-induced obese rat model assessed as reduction in body weight at 20 mg/kg, po BID. The data set is classed as functional, organism-based. On the set-up: dose 20 mg/kg. The gist of the method:
(§3)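 Diet-induced obese rats were dosed orally twice daily for 14 days at 2, 6 or 20 mpk. Vehicle and orally dosed positive-control groups were included. Body weight was recorded daily and expressed as change in grams.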

The subject of data set [15] is Rattus norvegicus. The data set can be described thus: Antiobesity activity in wild type 14 days diet-induced obese rat model assessed as reduction in body weight at 6 mg/kg, po BID. It counts as functional, organism-based. Set-up: dose 6 mg/kg. The gist of the method: as §3
Data set [16] concerns Mus musculus. Briefly: Antiobesity activity in MC4R/3R knockout diet-induced obese mouse model assessed as reduction in food intake at 10 mg/kg, po. It counts as functional, organism-based. On the set-up: dose 10 mg/kg. Put shortly:
as §2

The subject of data set [17] is Rattus norvegicus. The data set can be described thus: Antiobesity activity in wild type 14 days diet-induced obese rat model assessed as reduction in body weight at 10 mg/kg, po BID. The data set is classed as functional, organism-based. Set-up: dose 10 mg/kg.

Activity calls are given as the source filed them. No cut-off for these calls is given here.

T1 sequence (P32245 whole entry): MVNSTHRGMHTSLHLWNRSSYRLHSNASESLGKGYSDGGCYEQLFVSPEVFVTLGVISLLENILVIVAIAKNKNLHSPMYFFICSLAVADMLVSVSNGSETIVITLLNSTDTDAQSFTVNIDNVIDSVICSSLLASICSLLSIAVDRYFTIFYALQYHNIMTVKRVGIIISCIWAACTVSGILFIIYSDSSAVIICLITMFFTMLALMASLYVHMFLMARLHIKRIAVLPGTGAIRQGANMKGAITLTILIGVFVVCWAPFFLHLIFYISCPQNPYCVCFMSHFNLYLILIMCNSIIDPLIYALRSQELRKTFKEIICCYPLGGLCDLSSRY
Chain of Melanocortin receptor 3 (P33033 whole entry): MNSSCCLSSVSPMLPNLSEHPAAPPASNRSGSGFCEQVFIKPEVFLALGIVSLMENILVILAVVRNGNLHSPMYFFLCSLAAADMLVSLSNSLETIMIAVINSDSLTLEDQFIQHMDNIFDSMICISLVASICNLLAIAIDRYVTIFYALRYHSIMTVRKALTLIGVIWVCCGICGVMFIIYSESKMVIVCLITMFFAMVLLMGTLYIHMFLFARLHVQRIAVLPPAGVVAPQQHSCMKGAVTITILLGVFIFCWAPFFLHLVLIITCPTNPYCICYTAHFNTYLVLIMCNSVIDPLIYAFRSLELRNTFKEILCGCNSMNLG

As for `CC(=O)N(C)C(C)(C)[C@@H]1CC2(CCN(C(=O)[C@@H]3CN(C(C)(C)C)C[C@H]3c3ccc(F)cc3F)CC2)c2cc(Cl)c(C)cc21`, the AUC/dose with Rattus norvegicus [1] was 0.83 µM·h/mg/kg. Moreover, the EC50 at Melanocortin receptor 4 [2] amounted to 2.1 nM; in [7] it was 494 nM. In addition, the Activity in [3] was determined as 35%; on Melanocortin receptor 4 [4], 112%. In addition, the Vd in data set [5] worked out at 10.4 L/kg. This compound came in with a bioavailability in [6] of 22%. Moreover, the half-life in data set [8] was 15.1 h. Besides, the clearance in [9] stood at 0.546 L/h/kg. Further, on Melanocortin receptor 4 [10], the IC50 was 8.5 nM.
The compound `Cc1cc2c(cc1Cl)C1(CCN(C(=O)[C@@H]3CN(C(C)(C)C)C[C@H]3c3ccc(F)cc3F)CC1)C[C@@H]2C(C)(C)C(=O)N(C)C` gave an AUC/dose in the data set with Rattus norvegicus [1] of 0.39 µM·h/mg/kg. The EC50 at Melanocortin receptor 4 [2] was 0.87 nM; in [7], 255 nM. Moreover, the Activity in [3] was 92%; on Melanocortin receptor 4 [4], 108%. Besides, the Vd in [5] is 6.95 L/kg. In addition, in data set [6], the bioavailability turned out to be 24%. The half-life in data set [8] is 5.14 h. For the same compound, the clearance in data set [9] was 1.03 L/h/kg. This compound showed a 50% inhibitory concentration (IC50) on Melanocortin receptor 4 [10] of 0.71 nM.
Consider `CC(=O)NC(C)(C)[C@@H]1CC2(CCN(C(=O)[C@@H]3CN(C(C)(C)C)C[C@H]3c3ccc(F)cc3F)CC2)c2cc(Cl)c(C)cc21`, for which the concentration for a half-maximal effect (EC50) is 1700 nM at Melanocortin receptor 3, 4.6 nM on Melanocortin receptor 4 [2] and 1020 nM in data set [7]. Also, the Activity came out at 25% in data set [3] and 109% at Melanocortin receptor 4 [4]. The result in the data set with Mus musculus [11], in the data set on Mus musculus [13], with Rattus norvegicus [14] and in the data set with Rattus norvegicus [15] was Active. Besides, the result with Mus musculus [12] and with Mus musculus [16] was inactive.
As for `Cc1cc2c(cc1Cl)C1(CCN(C(=O)[C@@H]3CN(C(C)(C)C)C[C@H]3c3ccc(F)cc3F)CC1)C[C@@H]2C(C)(C)C(=O)N1CC(F)(F)C1`, in the data set with Rattus norvegicus [1], the AUC/dose was found to be 0.35 µM·h/mg/kg. The results for the 50% effective concentration (EC50) (at Melanocortin receptor 4 [2]; in data set [7]) were 4.3 nM and 430 nM, respectively. The results for the Activity (in data set [3]; at Melanocortin receptor 4 [4]) were 46% and 78%, respectively. For the same compound, the Vd in data set [5] came to 8.88 L/kg. The compound also had a bioavailability in [6] of 29%. Moreover, in data set [8], the half-life is 7.3 h. For the same compound, the clearance in [9] was 1.31 L/h/kg. This compound returned an IC50 at Melanocortin receptor 4 [10] of 1.8 nM.
`CC[C@H](NC(C)=O)c1cc(Cl)ccc1C1CCN(C(=O)[C@@H]2CN(C(C)(C)C)C[C@H]2c2ccc(F)cc2F)CC1`: the Activity on Melanocortin receptor 4 [4] turned out to be 97%. Further, the result with Rattus norvegicus [17] was Active.
Turning to `Cc1cc2c(cc1Cl)C1(CCN(C(=O)[C@@H]3CN(C(C)(C)C)C[C@H]3c3ccc(F)cc3F)CC1)C[C@H]2C(C)(C)C(=O)NC1CC1`, the concentration giving a half-maximal response (EC50) on Melanocortin receptor 4 [2] amounted to 28 nM; in data set [7] it was 1120 nM. Further, the Activity in [3] is 20%; on Melanocortin receptor 4 [4] it was 95%. For the same compound, the IC50 at Melanocortin receptor 4 [10] turned out to be 55 nM.
For `CCN(CC)C(=O)C(C)(C)[C@H]1CC2(CCN(C(=O)[C@@H]3CN(C(C)(C)C)C[C@H]3c3ccc(F)cc3F)CC2)c2cc(Cl)c(C)cc21` the same measures were 1.7 nM, 168 nM, 67%, 81% and 2.6 nM.
Regarding `CCN(C)C(=O)C(C)(C)[C@H]1CC2(CCN(C(=O)[C@@H]3CN(C(C)(C)C)C[C@H]3c3ccc(F)cc3F)CC2)c2cc(Cl)c(C)cc21`, the values for the EC50 (at Melanocortin receptor 4 [2]; in data set [7]) were 1.6 nM and 355 nM, respectively. Moreover, the Activity in data set [3] was 69%; on Melanocortin receptor 4 [4], 103%. This compound registered an IC50 at Melanocortin receptor 4 [10] of 2.1 nM.
Consider `Cc1cc2c(cc1Cl)C1(CCN(C(=O)[C@@H]3CN(C(C)(C)C)C[C@H]3c3ccc(F)cc3F)CC1)C[C@@H]2C(C)(C)C(=O)NC(C)C`, for which the EC50 on Melanocortin receptor 4 [2] amounted to 2.9 nM; in [7], 435 nM. The Activity in [3] stood at 45%; on Melanocortin receptor 4 [4], 92%. Besides, the IC50 on Melanocortin receptor 4 [10] was 5.9 nM.

(Values after ChEMBL document CHEMBL1800059, “Spiroindane based amides as potent and selective MC4R agonists for the treatment of obesity” (Bioorg Med Chem Lett, 2010).)
